# Data: ChEMBL document CHEMBL1134845, “Syntheses and biological activities of a novel group of steroidal derived inhibitors for human Cdc25A protein phosphatase” (J Med Chem, 2001)
# pIC50: −log10 of the molar value.
# Key:
# [1] = molecular target: T1, M-phase inducer phosphatase 1 (Homo sapiens, UniProt P30304); assay: (§1) Inhibitory activity tested against cell division cycle 25A (assay using fluorescein diphosphate (FDP) as substrate)
# T1 sequence (P30304 whole entry): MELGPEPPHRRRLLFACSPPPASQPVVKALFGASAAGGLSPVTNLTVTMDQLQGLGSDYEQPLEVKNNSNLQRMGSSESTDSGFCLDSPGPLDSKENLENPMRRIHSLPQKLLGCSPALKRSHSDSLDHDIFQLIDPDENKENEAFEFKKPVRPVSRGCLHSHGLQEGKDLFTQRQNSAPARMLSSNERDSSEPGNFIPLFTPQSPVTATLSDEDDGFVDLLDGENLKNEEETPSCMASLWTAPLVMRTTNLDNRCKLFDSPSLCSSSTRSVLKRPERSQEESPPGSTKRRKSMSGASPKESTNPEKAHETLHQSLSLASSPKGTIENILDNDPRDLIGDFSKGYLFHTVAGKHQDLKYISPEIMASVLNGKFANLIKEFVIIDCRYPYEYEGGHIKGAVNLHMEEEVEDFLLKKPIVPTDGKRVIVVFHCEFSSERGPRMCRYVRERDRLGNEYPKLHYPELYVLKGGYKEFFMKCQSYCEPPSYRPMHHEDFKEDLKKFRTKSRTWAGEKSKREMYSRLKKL
# Method in brief: (§2)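 Recombinant human GST-Cdc25A fusion protein, each batch calibrated so that FDP was dephosphorylated linearly over 20 min. Fluorescein diphosphate was the substrate. Reactions ran 15 min at 25 °C in the dark and were stopped with sodium orthovanadate. IC50 came from at least two independent runs, each in triplicate.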
# [2] = molecular target: T1, M-phase inducer phosphatase 1; assay: Inhibitory activity tested against cell division cycle 25A (assay using p-nitro phenyl phosphate (pNPP) as substrate)
# [3] = molecular target: T2, Receptor-type tyrosine-protein phosphatase C (Homo sapiens, UniProt P08575); assay: Inhibitory activity tested against Human CD45 Phosphatase (assay using p-nitrophenyl phosphate (pNPP) as substrate)
# T2 sequence (P08575 whole entry): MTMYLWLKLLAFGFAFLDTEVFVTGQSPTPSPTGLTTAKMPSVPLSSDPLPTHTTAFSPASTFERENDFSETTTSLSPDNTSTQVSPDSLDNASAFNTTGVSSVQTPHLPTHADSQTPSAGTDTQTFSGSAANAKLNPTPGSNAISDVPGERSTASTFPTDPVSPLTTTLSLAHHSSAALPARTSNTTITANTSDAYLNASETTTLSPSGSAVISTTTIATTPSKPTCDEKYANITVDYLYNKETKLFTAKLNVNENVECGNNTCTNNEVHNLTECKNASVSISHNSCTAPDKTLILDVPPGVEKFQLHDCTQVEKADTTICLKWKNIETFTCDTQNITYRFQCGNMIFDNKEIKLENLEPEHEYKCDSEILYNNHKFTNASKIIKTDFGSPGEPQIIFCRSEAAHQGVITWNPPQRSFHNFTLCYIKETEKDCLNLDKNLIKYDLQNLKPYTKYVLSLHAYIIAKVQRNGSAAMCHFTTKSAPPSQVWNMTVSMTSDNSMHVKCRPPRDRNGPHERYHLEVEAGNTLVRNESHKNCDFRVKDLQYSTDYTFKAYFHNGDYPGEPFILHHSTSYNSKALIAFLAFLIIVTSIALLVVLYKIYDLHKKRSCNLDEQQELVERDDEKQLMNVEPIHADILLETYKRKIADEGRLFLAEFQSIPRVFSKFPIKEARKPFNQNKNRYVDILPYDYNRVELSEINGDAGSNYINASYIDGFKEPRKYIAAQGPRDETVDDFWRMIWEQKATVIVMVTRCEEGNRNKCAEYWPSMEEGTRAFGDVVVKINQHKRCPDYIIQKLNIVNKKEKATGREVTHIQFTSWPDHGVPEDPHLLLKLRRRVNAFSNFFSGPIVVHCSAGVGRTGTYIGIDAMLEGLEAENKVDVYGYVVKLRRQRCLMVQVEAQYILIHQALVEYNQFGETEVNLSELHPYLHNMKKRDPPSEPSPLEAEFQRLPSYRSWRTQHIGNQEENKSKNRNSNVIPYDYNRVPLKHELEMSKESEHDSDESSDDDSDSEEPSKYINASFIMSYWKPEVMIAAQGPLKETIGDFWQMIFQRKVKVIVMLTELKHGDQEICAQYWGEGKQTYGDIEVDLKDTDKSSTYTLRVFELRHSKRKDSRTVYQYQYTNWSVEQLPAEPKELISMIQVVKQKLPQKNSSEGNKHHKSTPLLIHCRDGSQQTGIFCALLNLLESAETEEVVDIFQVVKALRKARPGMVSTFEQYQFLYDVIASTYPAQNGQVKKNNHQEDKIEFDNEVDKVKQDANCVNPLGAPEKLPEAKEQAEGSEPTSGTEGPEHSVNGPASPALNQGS
# [4] = molecular target: T3, M-phase inducer phosphatase 1 (Homo sapiens) (UniProt P30304); assay: as §1; details: concentration not given here
# T3 sequence (whole entry): T1 sequence (P30304 whole entry)
# Method in brief: as §2, with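 “orthovanadate. Fluorescein monophosphate was read at 485 nm excitation and 530 nm emission.” for “orthovanadate.”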
# 786-0 = assay: Growth inhibitory activity was determined against 786-0 cancer cell line of renal cancer; format: functional; details: Homo sapiens
# Method in brief: (§3)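 NCI 60 human tumour cell line screen run at the National Cancer Institute. Cell growth and viability read with the protein stain sulforhodamine B, which binds basic amino acids of cells left attached after washing. […] MG MID is the mean GI50 calculated over all panels.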
# A549 = assay: Growth inhibitory activity was determined against A549/ATCC cancer cell line of non-small cell lung cancer; format: functional, Homo sapiens; details: Homo sapiens, A549; method in brief: as §3
# COLO 205 = assay: Growth inhibitory activity was determined against COLO 205 cancer cell line colon cancer; format: functional, Homo sapiens; details: Homo sapiens, COLO 205; method in brief: as §3
# HT-29 = assay: Growth inhibitory activity was determined against HT-29 cancer cell line colon cancer; format: functional, Homo sapiens; details: Homo sapiens, HT-29; method in brief: as §3
# LOX IMVI = assay: Growth inhibitory activity was determined against LOX IMVI cancer cell line of melanoma; format: functional, Homo sapiens; details: Homo sapiens, LOX IMVI; method in brief: as §3
# NCI-H23 = assay: Growth inhibitory activity was determined against NCI-H23 cancer cell line of non-small cell lung cancer; format: functional, Homo sapiens; details: Homo sapiens, NCI-H23; method in brief: as §3
# NCI-H522 = assay: Growth inhibitory activity was determined against NCI-H522 cancer cell line of non-small cell lung cancer; format: functional; details: Homo sapiens; method in brief: as §3
# NCI/ADR-RES = assay: Growth inhibitory activity was determined against NCI/ADR-RES cancer cell line of Breast cancer; format: functional, Homo sapiens; details: Homo sapiens, NCI/ADR-RES; method in brief: as §3
# OVCAR-8 = assay: Growth inhibitory activity was determined against OVCAR-8 cancer cell line of Ovarian cancer; format: functional; details: Homo sapiens; method in brief: as §3
# SN12C = assay: Growth inhibitory activity was determined against SN12C cancer cell line of renal cancer; format: functional; details: Homo sapiens; method in brief: as §3
# SF-539 = assay: Growth inhibitory activity was determined against SF-539 cancer cell line of CNS cancer; format: functional; details: Homo sapiens; method in brief: as §3
# SF-268 = assay: Growth inhibitory activity was determined against SF-268 cancer cell line of CNS cancer; format: functional; details: Homo sapiens; method in brief: as §3
# SK-MEL-5 = assay: Growth inhibitory activity was determined against SK-MEL-5 cancer cell line of melanoma; format: functional, Homo sapiens; details: Homo sapiens, SK-MEL-5; method in brief: as §3
# UO-31 = assay: Growth inhibitory activity was determined against UO-31 cancer cell line of renal cancer; format: functional; details: Homo sapiens; method in brief: as §3
# U-251 = assay: Growth inhibitory activity was determined against U-251 cancer cell line of CNS cancer; format: functional; details: Homo sapiens; method in brief: as §3
# PC-3 = assay: Growth inhibitory activity was determined against PC-3 cancer cell line of Prostate cancer; format: functional; details: Homo sapiens; method in brief: as §3
# T47D = assay: Growth inhibitory activity was determined against T-47D cancer cell line of Breast cancer; format: functional, Homo sapiens; details: Homo sapiens, T47D; method in brief: as §3
# OVCAR-3 = assay: Growth inhibitory activity was determined against OVCAR-3 cancer cell line of Ovarian cancer; format: functional; details: Homo sapiens; method in brief: as §3
# BT-549 (Homo sapiens) = assay: Growth inhibitory activity was determined against BT-549 cancer cell line of Breast cancer; details: Homo sapiens, BT-549
structure (smiles),measurement,setting,value
CC(C)CCC[C@@H](C)[C@H]1CC[C@H]2[C@@H]3CC[C@H]4C[C@@H](OC(=S)SCC(=O)O)CC[C@]4(C)[C@H]3CC[C@]12C,pIC50,[1],6.05
CC(C)CCC[C@@H](C)[C@H]1CC[C@H]2[C@@H]3CC[C@H]4C[C@@H](OC(=S)S)CC[C@]4(C)[C@H]3CC[C@]12C,pIC50,[1],5.96
same,pIC50,[2],4.93
same,pIC50,[3],< 4.00
CC(C)CCC[C@@H](C)[C@H]1CC[C@H]2[C@@H]3CC[C@H]4C[C@@H](OC(=S)SCC(=O)c5ccccc5)CC[C@]4(C)[C@H]3CC[C@]12C,pIC50,[1],< 4.00
CC(C)CCC[C@@H](C)[C@H]1CC[C@H]2[C@@H]3CC[C@H]4CC(NCCCC(=O)O)CC[C@]4(C)[C@H]3CC[C@]12C (stereo partly specified),inhibition,[4],16%
CC(C)CCC[C@@H](C)[C@H]1CC[C@H]2[C@@H]3CC(=O)N4C(=O)C=CCC[C@]4(C)[C@H]3CC[C@]12C,GI50,786-0,1440 nM
same,GI50,A549,4.27 µM
same,GI50,COLO 205,4.76 µM
same,GI50,HT-29,2630 nM
same,GI50,LOX IMVI,840 nM
same,GI50,NCI-H23,4.85 µM
same,GI50,NCI-H522,6.1 µM
same,GI50,NCI/ADR-RES,6.05 µM
same,GI50,OVCAR-8,1970 nM
same,GI50,SN12C,3.46 µM
same,GI50,SF-539,4.46 µM
same,GI50,SF-268,> 25 µM
same,GI50,SK-MEL-5,4.37 µM
same,GI50,UO-31,2950 nM
same,GI50,U-251,3.46 µM
same,GI50,PC-3,4.22 µM
same,GI50,T47D,4.09 µM
same,GI50,OVCAR-3,4 µM
same,GI50,BT-549 (Homo sapiens),5.07 µM
CC(=O)OC1CC[C@](C)([C@H]2CC[C@]3(C)[C@@H]([C@H](C)CCCC(C)C)CC[C@H]3[C@@H]2CC(=O)O)C(=O)C1 (stereo partly specified),pIC50,[1],5.03
COC(CC#N)CC[C@@]1(C)OC(=O)C[C@H]2[C@@H]3CC[C@H]([C@H](C)CCCC(C)C)[C@@]3(C)CC[C@@H]21 (stereo partly specified),pIC50,[1],4.98
C/C(=C/CCCC#N)[C@H]1CC[C@]2(C)[C@@H](C(C)CCCC(C)C)CC[C@H]2[C@@H]1CC(=O)O (stereo partly specified),pIC50,[1],5.62
CC(C)CCC[C@@H](C)[C@H]1CC[C@H]2[C@H](CC(=O)O)[C@@H]([C@@]3(C)CCC=CC3=O)CC[C@]12C,pIC50,[1],5.02
CC(C)CCC[C@@H](C)[C@H]1CC[C@H]2[C@H](CC(=O)O)[C@@H]([C@@]3(C)CC=CCC3=O)CC[C@]12C,pIC50,[1],5.24
CCOC(=O)CSC(=S)O[C@H]1CC[C@@]2(C)[C@@H](CC[C@@H]3[C@@H]2CC[C@]2(C)[C@@H]([C@H](C)CCCC(C)C)CC[C@@H]32)C1,pIC50,[1],< 4.00
